Assay results as given in ChEMBL document CHEMBL1145949, “Constrained derivatives of stylostatin 1. 1. Synthesis and biological evaluation as potential anticancer agents” (2003).

Tests used:
[1] = Growth inhibition effect against ovarian tumor IGROV-ET cells; format: functional, Homo sapiens
Procedure, shortened: (§1)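 SRB colorimetric growth assay. Cells seeded at 5 × 10^3 per well in RPMI, attached 18 h in drug-free medium, then sample added (dissolved in DMSO/H₂O 3:7) for 48-72 h. Fixed with cold 50% TCA, 60 min, 4 °C; stained with 0.4% SRB in 1% acetic acid, 10 min RT; bound dye solubilized in Tris, OD 490 nm. GI50 from 100 × [(T − T0)/(C − T0)] = 50.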

[2] = Growth inhibition effect against […] HT-29 cells; format: functional, Homo sapiens; procedure, shortened: as §1
[3] = Growth inhibition effect against prostate tumor IGROV cells; format: functional, Homo sapiens; procedure, shortened: as §1
[4] = test system: K562; assay: Growth inhibition effect against leukemia […] cells; format: functional, Homo sapiens; procedure, shortened: as §1
[5] = Growth inhibition effect against ovarian tumor SK-BR-3 cells; format: functional, Homo sapiens; procedure, shortened: as §1
[6] = Growth inhibition effect against colon LOVO-DOX cells; format: functional, Homo sapiens; procedure, shortened: as §1
[7] = Growth inhibition effect against prostate tumor LN-caP cells; format: functional, Homo sapiens; procedure, shortened: as §1
[8] = Growth inhibition effect against NSCL A-549 cells; format: functional, Homo sapiens; procedure, shortened: as §1
[9] = Growth inhibition effect against prostate tumor DU-145 cells; format: functional, Homo sapiens; procedure, shortened: as §1
[10] = Growth inhibition effect against prostate tumor SKOV-3 cells; format: functional, Homo sapiens, SK-OV-3; procedure, shortened: as §1
[11] = Growth inhibition effect against melanoma MEL-28 cells; format: functional, Homo sapiens; procedure, shortened: as §1
[12] = Growth inhibition effect against pancreas PANC-1 cells; format: functional, Homo sapiens; procedure, shortened: as §1
[13] = Growth inhibition effect against colon LOVO cells; format: functional, Homo sapiens; procedure, shortened: as §1

Row | Compound | GI50 ([1]; Homo sapiens, IGROV-ET) [µM] | GI50 ([2]; Homo sapiens, HT-29) [µM] | GI50 ([3]; Homo sapiens, IGROV) [µM] | GI50 ([4]; Homo sapiens, K562) [µM] | GI50 ([5]; Homo sapiens, SK-BR-3) [µM] | GI50 ([6]; Homo sapiens, LOVO-DOX) [µM] | GI50 ([7]; Homo sapiens, LNCaP) [µM] | GI50 ([8]; Homo sapiens, A549) [µM] | GI50 ([11]; Homo sapiens, SK-MEL-28) [µM] | GI50 ([12]; Homo sapiens, PANC-1) [µM] | GI50 [9] [µM] | GI50 [10] [µM] | GI50 [13] [µM] | other results
1 | CC[C@H](C)[C@@H]1NC(=O)[C@H](C)NC(=O)[C@H](CC(C)C)N2C[C@@H](O)[C@@H](O)[C@H](NC(=O)[C@H](CC(N)=O)NC(=O)[C@H](Cc3ccccc3)NC(=O)[C@@H]3CCCN3C1=O)C2=O | 4.97 | 9.31 | 3.33 | 3.59 | 3.86 | 8.84 | 3.49 | 5.2 | 6.69 | 5.1 | – | – | – | GI50 ([9]; Homo sapiens, DU-145): 10.6 µM; GI50 ([10]; Homo sapiens, SK-OV-3): 4.99 µM; GI50 ([13]; Homo sapiens, LoVo): 8.83 µM
2 | CC[C@H](C)[C@@H]1NC(=O)[C@H](C)NC(=O)[C@H](CC(C)C)NC(=O)[C@H](CO)NC(=O)[C@H](CC(N)=O)NC(=O)[C@H](Cc2ccccc2)NC(=O)[C@@H]2CCCN2C1=O (stereo in doubt) [STYLOSTATIN 1] | 3.3 | 6.85 | 2.58 | 1.94 | 4.39 | 6.77 | 2.6 | 3.46 | 3.06 | 5.03 | 3.55 | 304 | 4.55 | –
3 | CC[C@H](C)[C@@H]1NC(=O)[C@H](C)NC(=O)[C@H](CC(C)C)NC(=O)[C@H](CO)NC(=O)[C@H](CC(N)=O)NC(=O)[C@H](Cc2ccccc2)NC(=O)[C@@H]2CCCN2C1=O (stereo in doubt; 2) [STYLOSTATIN 1] | – | – | – | – | – | – | – | – | – | – | 8.44 | 3.77 | 11.5 | GI50 [1]: 4.29 µM; GI50 [2]: 7.13 µM; GI50 [3]: 3.35 µM; GI50 [4]: 3.42 µM; GI50 [5]: 4.16 µM; GI50 [6]: 8.52 µM; GI50 [7]: 2.44 µM; GI50 [8]: 4.28 µM; GI50 [11]: 4.64 µM; GI50 [12]: 4.97 µM
